Data taken from ChEMBL document CHEMBL1157856, “Novel quinoline and naphthalene derivatives as potent antimycobacterial agents” (2010).

What was measured:
Type in all cases: functional
[1] = test system: Mycobacterium tuberculosis; test: Antimycobacterial activity against Mycobacterium tuberculosis H37Rv at 6.25 ug/ml by BACTEC 460; details: for inhibition at 6.25 µg/mL: Mycobacterium tuberculosis, H37Rv
[2] = test system: U-937; test: Cytotoxicity against human U937 cells assessed as cell viability at 10 ug/ml after 24 hrs by MTT assay; details: U-937, 24 h, read-out: Activity
Procedure, shortened: (§1)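 U937 human monocytic cells seeded at 1 × 10⁵ cells/mL and allowed to adhere for 1 h at 37 °C under 5% CO₂. Non-adherent cells were rinsed off with RPMI 1640. Adherent cells were exposed in triplicate to compound, medium alone (live control) or 3% Tween 20 (dead control). MTT (5 mg/mL stock in PBS) was added for 3 h at 37 °C. Formazan was dissolved in 0.4 M HCl/isopropanol and A600 read. Values given as percent viability.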

[3] = test system: U-937; test: Cytotoxicity against human U937 cells assessed as cell viability at 10 ug/ml after 72 hrs by MTT assay; details: U-937, 72 h, read-out: Activity; procedure, shortened: as §1
[4] = test system: U-937; test: Cytotoxicity against human U937 cells assessed as cell viability at 1 ug/ml after 24 hrs by MTT assay; details: U-937, 24 h, read-out: Activity; procedure, shortened: as §1
[5] = test system: U-937; test: Cytotoxicity against human U937 cells assessed as cell viability at 1 ug/ml after 72 hrs by MTT assay; details: U-937, 72 h, read-out: Activity; procedure, shortened: as §1

SMILES | inhibition at 6.25 µg/mL [1] | also measured
OC(COC(c1ccccc1)c1cccc2ccccc12)CN1CCN(c2ccc(Cl)cc2)CC1 (stereo unspecified) | 5% | 
Cc1cc(C(OCC(O)CN2CCN(c3ccccn3)CC2)c2ccncc2)c2cc(Br)ccc2n1 (stereo unspecified) | 4% | 
Cc1cc(C(OCC(O)CN(C)CCO)c2ccncc2)c2cc(Br)ccc2n1 (stereo unspecified) | 13% | 
COCCNCC(O)COC(c1ccncc1)c1cc(C)nc2ccc(Br)cc12 (stereo unspecified) | 19% | 
COc1cccc(N2CCN(CC(O)COC(c3ccccc3)c3cccc4ccccc34)CC2)c1 (stereo unspecified) | 99% | viability at 10 µg/mL [2]: 82%; viability at 10 µg/mL [3]: 63%; viability at 1 µg/mL [4]: 100%; viability at 1 µg/mL [5]: 100%
Cc1cc(C(OCC(O)Cn2ccc(C)n2)c2ccncc2)c2cc(Br)ccc2n1 (stereo unspecified) | 8% | 
Cc1cc(C(OCC(O)Cn2cncn2)c2ccncc2)c2cc(Br)ccc2n1 (stereo unspecified) | 10% | 
Cc1cc(C(OCC(O)CNc2ncn[nH]2)c2ccncc2)c2cc(Br)ccc2n1 (stereo in doubt; 13) [1-(1H-1,2,4-TRIAZOL-5-YLAMINO)-3-((6-BROMO-2-METHYLQUINOLIN-4-YL)(PYRIDIN-4-YL)METHOXY)PROPAN-2-OL (STRUCTURAL MIX)] |  | inhibition (INH) [1]: 15%
Cc1cc(C(OCC(O)Cn2ccnc2)c2ccncc2)c2cc(Br)ccc2n1 (stereo unspecified) | 7% | 
Cc1cc(C(OCC(O)CNc2nnn[nH]2)c2ccncc2)c2cc(Br)ccc2n1 (stereo unspecified) | 20% | 
OC(COC(c1ccccc1)c1cccc2ccccc12)CN1CCN(Cc2ccccc2)CC1 (stereo unspecified) | 91% | viability at 10 µg/mL [2]: 77%; viability at 10 µg/mL [3]: 74%; viability at 1 µg/mL [4]: 77%; viability at 1 µg/mL [5]: 71%
OC(COC(c1ccccc1)c1cccc2ccccc12)CN1CCN(c2ccc(Cl)c(Cl)c2)CC1 (stereo unspecified) | 4% | 
Cc1cc(C(OCC(O)CNCCN)c2ccncc2)c2cc(Br)ccc2n1 (stereo unspecified) | 5% | 
OC(COC(c1ccccc1)c1cccc2ccccc12)CN1CCN(c2ccc(F)cc2)CC1 (stereo unspecified) | 14% | 
Cc1cc(C(OCC(O)CNc2ncn[nH]2)c2ccncc2)c2cc(Br)ccc2n1 (stereo in doubt; 12) [1-(1H-1,2,4-TRIAZOL-5-YLAMINO)-3-((6-BROMO-2-METHYLQUINOLIN-4-YL)(PYRIDIN-4-YL)METHOXY)PROPAN-2-OL (STRUCTURAL MIX)] | 22% | 
OC(COC(c1ccccc1)c1cccc2ccccc12)CN1CCN(C(c2ccccc2)c2ccccc2)CC1 (stereo unspecified) | 98% | viability at 10 µg/mL [2]: 74%; viability at 10 µg/mL [3]: 70%; viability at 1 µg/mL [4]: 93%; viability at 1 µg/mL [5]: 79%
Cc1cc(C(OCC(O)Cn2cccn2)c2ccncc2)c2cc(Br)ccc2n1 (stereo unspecified) | 9% | 
OC(COC(c1ccccc1)c1cccc2ccccc12)CN1CCN(c2cccc(C(F)(F)F)c2)CC1 (stereo unspecified) | 11% | 
COc1ccccc1N1CCN(CC(O)COC(c2ccccc2)c2cccc3ccccc23)CC1 (stereo unspecified) | 90% | viability at 10 µg/mL [2]: 81%; viability at 10 µg/mL [3]: 62%; viability at 1 µg/mL [4]: 81%; viability at 1 µg/mL [5]: 64%
OC(COC(c1ccccc1)c1cccc2ccccc12)CN1CCN(c2ccccn2)CC1 (stereo unspecified) | 23% | 
